# Measured values from PubChem BioAssay AID602213 (Southern Research Specialized Biocontainment Screening …, 2012).
# Active and inactive are the calls of the source.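 The calls were made as follows: active = inhibition of 30% or more at any tested concentration; inactive = the rest.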
# Biological target: M1-family alanyl aminopeptidase PfA-M1 (Plasmodium falciparum 3D7)
# Assay: PfM1AAP aminopeptidase inhibitors, dose response, biochemical, QFRET, H-Leu-NHMec substrate, set 2 (AID 602213)
# Conditions: recombinant PfM1AAP, H-Leu-NHMec fluorogenic cleavage
# How it was run: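 System: purified recombinant PfM1AAP, an M1-family alanyl aminopeptidase of Plasmodium falciparum / Also added: H-Leu-NHMec fluorogenic peptide substrate, 0.1 mM final / Compound: 10 concentrations, 0.2–100 µM, 1:2 steps / Times: 90 min reaction at room temperature / Signal: fluorescence of released NHMec, excitation 370 nm, emission 460 nm / Replication: triplicate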
row,IC50,SMILES
1,2.26 µM,O=C(NCc1ccccc1)C1CCN(S(=O)(=O)c2ccc(Br)s2)CC1
2,14.6 µM,O=C(NCc1ccc(Cl)cc1)C1CCN(S(=O)(=O)c2ccc(Br)s2)CC1
3,5.05 µM,O=C(NCc1ccc(F)cc1)C1CCN(S(=O)(=O)c2ccc(Br)s2)CC1
4,1.54 µM,O=C(NCc1ccc2c(c1)OCO2)C1CCN(S(=O)(=O)c2ccc(Br)s2)CC1

# Same assay, conditions: recombinant PfM1AAP, H-Leu-NHMec fluorogenic cleavage; at 100 µM (top of the series)
row,inhibition,SMILES
1,inactive,CC[C@H](C)[C@H](NC(=O)c1ccc(C(C)(C)C)cc1)C(=O)NCc1ccc2c(c1)OCO2
2,inactive,CC[C@H](C)[C@H](NC(=O)c1ccc(C(C)(C)C)cc1)C(=O)NCc1ccc(Cl)cc1
3,inactive,CC[C@H](C)[C@H](NS(=O)(=O)c1ccc(Br)s1)C(=O)NCc1ccc2c(c1)OCO2
4,inactive,CC[C@H](C)[C@H](NS(=O)(=O)c1ccc(Br)s1)C(=O)NCc1ccc(Cl)cc1
